Data from ChEMBL document CHEMBL1125792, “Complexes of .NO with nucleophiles as agents for the controlled biological release of nitric oxide. Vasorelaxant effects” (J Med Chem, 1991).

Tests used:
Half-life was determined = conditions: pH 7.4 phosphate buffer at 37 °C
Oryctolagus cuniculus [1] = species: Oryctolagus cuniculus; test: Peak relaxation(Rm) of the vascular ring by the compound at highest concentration; format: functional
Oryctolagus cuniculus [2] = species: Oryctolagus cuniculus; test: Vasorelaxant activity against isolated vascular ring preparation from rabbit thoracic aorta; format: functional
[3] = Rate constant for loss of chromophore; format: ADME
Summary of the method: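 UV decay of the 230–260 nm chromophore. Compound dissolved in 0.01 M KOH, then diluted with a large excess of pH 7.4 phosphate buffer in a thermostated 37 °C cuvette. Spectra were recorded within 1–2 s and intermittently afterward. First-order k was taken from the slope of ln(A − A∞) versus time; t1/2 was derived from k.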

SMILES	half-life (Half-life was determined) [min]	Rm (Oryctolagus cuniculus [1]) [%]	EC50 (Oryctolagus cuniculus [2]) [nM]	k [3] [s⁻¹]
CCN(CC)/[N+]([O-])=N\[O-].[Na+]	2.1	86	190	0.0054
CC(C)N[N+]([O-])=N[O-].[Na+]	2.3	85	450	0.0051
N.N.O=NN(O)S(=O)(=O)O	6.8	58	62000	0.0017
NCCCNCCCCN(CCCN)/[N+]([O-])=N\O	39	56	6200	0.0003
[Na+].[Na+].[O-][N+]([O-])=NO [ANGELI'S SALT]	2.3	74	590	0.005
